Experimental findings from article PMC3052282 (Journal of biomolecular screening, 2010) are described below.

Entries after “also recorded” stand apart in the source; their conditions may differ. Where only a bound is given, the exact number is not on record here.

The target in assay [1] is T1, DnaK-DnaJ (Escherichia coli, UniProt P0A6Y8). The experiment in a line: High throughput ATPase assay of DnaK-DnaJ. Conditions: for inhibition of DnaK-DnaJ ATPase activity upon re-testing: repurchased (fresh) samples. The assay is classed as biochemical.
T1 sequence (P0A6Y8 whole entry): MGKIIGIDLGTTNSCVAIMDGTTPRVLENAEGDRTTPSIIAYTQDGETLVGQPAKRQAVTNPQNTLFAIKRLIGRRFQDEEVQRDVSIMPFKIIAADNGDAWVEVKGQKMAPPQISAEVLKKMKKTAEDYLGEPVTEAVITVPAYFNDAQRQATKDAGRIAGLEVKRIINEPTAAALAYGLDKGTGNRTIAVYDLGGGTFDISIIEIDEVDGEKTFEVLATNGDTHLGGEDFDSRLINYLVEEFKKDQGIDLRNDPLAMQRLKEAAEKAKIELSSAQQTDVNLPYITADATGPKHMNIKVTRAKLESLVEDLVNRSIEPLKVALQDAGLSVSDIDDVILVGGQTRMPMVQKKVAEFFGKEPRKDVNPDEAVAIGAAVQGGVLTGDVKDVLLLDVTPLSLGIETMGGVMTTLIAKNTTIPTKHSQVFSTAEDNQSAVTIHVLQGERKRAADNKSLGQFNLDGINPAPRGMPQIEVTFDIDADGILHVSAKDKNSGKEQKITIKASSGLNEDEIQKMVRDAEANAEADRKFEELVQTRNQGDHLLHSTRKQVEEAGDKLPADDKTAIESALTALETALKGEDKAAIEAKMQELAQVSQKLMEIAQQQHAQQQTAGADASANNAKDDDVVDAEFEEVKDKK
Assay [2] has as its target firefly luciferase [luciferase: P08659]. The experiment in a line: ELISA. In general terms: In an ELISA, binding on a coated surface is turned into a signal by an enzyme label.
The target of assay [3] is DnaK binding to luciferase (Escherichia coli, UniProt P0A6Y8). Put plainly: ELISA of DnaK binding to the model substrate firefly luciferase. As to conditions: 0.05 μM DnaK + 1 mM ATP.
DnaK binding to luciferase, sequence (P0A6Y8 whole entry): as above
The target of assay [4] is T1, DnaK-DnaJ. The experiment in a line: DnaJ-mediated stimulation of ATP turnover by DnaK. The assay is classed as biochemical. Conditions: DnaK 0.6 μM. In outline: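 E. coli DnaK (purified) at 0.6 µM with DnaJ titrated, in 100 mM Tris-HCl, 20 mM KCl, 6 mM MgCl2, 0.01% Triton X-100, pH 7.4. Reaction started with 7 mM ATP stock and run 3 h at 37 °C. Quinaldine red–molybdate reagent added for 2 min, quenched with sodium citrate, then 15 min at 37 °C. Absorbance read at 530 nm; triplicates.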

The target of another assay is DnaK (Escherichia coli, UniProt P0A6Y8). Put plainly: Intrinsic ATPase activity of DnaK. It counts as biochemical. Conditions: without DnaJ stimulation.
DnaK, sequence (P0A6Y8 whole entry): as above

firefly luciferase [luciferase: P08659], sequence (P08659 whole entry): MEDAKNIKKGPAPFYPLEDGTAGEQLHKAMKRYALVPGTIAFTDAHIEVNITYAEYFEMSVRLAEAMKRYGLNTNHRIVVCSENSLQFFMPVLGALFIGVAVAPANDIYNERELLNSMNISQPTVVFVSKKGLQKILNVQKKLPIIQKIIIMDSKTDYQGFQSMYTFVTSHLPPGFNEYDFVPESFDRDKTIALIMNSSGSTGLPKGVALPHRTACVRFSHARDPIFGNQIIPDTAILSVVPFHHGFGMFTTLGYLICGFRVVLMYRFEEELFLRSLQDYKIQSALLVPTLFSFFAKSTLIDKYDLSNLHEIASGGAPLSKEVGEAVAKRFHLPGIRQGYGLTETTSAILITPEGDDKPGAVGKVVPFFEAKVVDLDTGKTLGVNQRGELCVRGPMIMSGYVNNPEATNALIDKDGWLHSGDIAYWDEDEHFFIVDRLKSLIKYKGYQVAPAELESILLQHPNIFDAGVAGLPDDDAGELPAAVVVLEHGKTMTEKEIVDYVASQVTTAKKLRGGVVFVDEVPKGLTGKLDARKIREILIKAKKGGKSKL
Escherichia coli heat shock protein 70 (Hsp70/DnaK), sequence (P0A6Y8 whole entry): as the sequence (P0A6Y8 whole entry) above

The term IC50 denotes the midpoint of a concentration-inhibition curve. Consider `CCCCCCn1c(N)c(C(=O)OCC)c2nc3ccccc3nc21` [2b, ethyl 2-amino-1-hexyl-1H-pyrrolo[2,3-b]quinoxaline-3-carboxylate], for which the IC50 against DnaK-DnaJ [1] is > 500 µM.
For the compound `CCc1ccc(C2Nc3ccc(C(=O)O)cc3C3C=CCC32)cc1` (stereo not drawn) [1d, 4-(4-ethylphenyl)-3a,4,5,9b-tetrahydro-3H-cyclopenta[c]quinoline-8-carboxylic acid], at DnaK-DnaJ [1], the “inhibition of DnaK-DnaJ ATPase activity upon re-testing” value (shortened to “inhibition”) is “none of these compounds were inhibitors”.
With `Cc1cc(C(F)(F)F)c(C#N)c(SCC(=O)c2ccccc2)n1` [3a, 6-methyl-2-((2-oxo-2-phenylethyl)thio)-4-(trifluoromethyl)nicotinonitrile], at DnaK-DnaJ [1], the IC50 was > 500 µM.
The term Kd denotes the equilibrium constant for the complex coming apart. A high value points to a looser complex. “Escherichia coli heat shock protein 70 (Hsp70/DnaK) (from UniProt P0A6Y8 1-638) (natural protein)” had a dissociation constant (Kd) in assay [2] of 0.26 µM.
For the compound `O=C(O)c1cccc2c1NC(c1ccc([N+](=O)[O-])cc1)C1CC=CC21` (stereo not drawn) [1a, 4-(4-nitrophenyl)-3a,4,5,9b-tetrahydro-3H-cyclopenta[c]quinoline-6-carboxylic acid], the “inhibition” value against DnaK-DnaJ [1] is recorded as “none of these compounds were inhibitors”.
Take `O=C(O)c1ccc2c(c1)C1C=CCC1C(c1cccc(C(F)(F)F)c1)N2` (stereo not drawn) [1c, 4-(3-(trifluoromethyl)phenyl)-3a,4,5,9b-tetrahydro-3H-cyclopenta[c]quinoline-8-carboxylic acid]: the “inhibition” value against DnaK-DnaJ [1] is “none of these compounds were inhibitors”.
For `O=C(O)c1ccc2c(c1)C1C=CCC1C(c1ccc(Cl)cc1)N2` (stereo not drawn) [1b, 4-(4-chlorophenyl)-3a,4,5,9b-tetrahydro-3H-cyclopenta[c]quinoline-8-carboxylic acid], the “inhibition” value against DnaK-DnaJ [1] is “none of these compounds were inhibitors”.
As for `CCOC(=O)c1c(N)n(-c2ccccc2)c2nc3ccccc3nc12` [2a, ethyl 2-amino-1-phenyl-1H-pyrrolo[2,3-b]quinoxaline-3-carboxylate], on DnaK-DnaJ [1], the IC50 was > 500 µM.
With `CCOC(=O)c1c(N)sc2c1CCN(C(C)=O)C2` [3b, ethyl 6-acetyl-2-amino-4,5,6,7-tetrahydrothieno[2,3-c]pyridine-3-carboxylate], the IC50 against DnaK-DnaJ [1] is > 500 µM.
As to `COc1cc(C(=O)NS(=O)(=O)c2ccccc2C)ccc1Cc1cn(C)c2ccc(NC(=O)OC3CCCC3)cc12` [3c, cyclopentyl (3-(2-methoxy-4-((o-tolylsulfonyl)carbamoyl)benzyl)-1-methyl-1H-indol-5-yl) carbamate], the IC50 at DnaK-DnaJ [1] was 37 ± 1 µM. Besides, the “effect on apparent affinity of DnaK for luciferase” value in assay [3] was “significantly improved the apparent affinity; also recorded: significantly enhanced this interaction”. The “K0.5 of DnaJ” value on DnaK-DnaJ [4] (in presence of 25 μM compound) was 0.18 ± 0.01 µM; on DnaK-DnaJ [4] (in presence of 50 μM compound) it was 0.96 ± 0.16 µM; at DnaK-DnaJ [4] (in presence of 100 μM compound) it was “greater than 2 μM”. For the same compound, the “effect on the intrinsic ATPase activity of DnaK” value at DnaK was “little effect on the intrinsic ATPase activity”.
